This is an account of results in ChEMBL document CHEMBL1136881, “2-(substituted phenyl)amino analogs of 1-methoxyspirobrassinol methyl ether: synthesis and anticancer activity” (Bioorg Med Chem, 2009).

pIC50: −log10 of the molar value. Calls of active or inactive are those of the source. No cut-off for these calls is given here.

As a reminder, the pIC50 is the negative decadic logarithm of the IC50, by convention in mol/L. Low values mean a high IC50, high ones a low IC50.

In one assay the test system is Jurkat. The assay is described as follows: Cytotoxicity against human Jurkat cells after 72 hrs by MTT assay. Type of assay: functional, cell-based. Put shortly: (§1)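 MTT microculture assay. Cells were seeded per well at 3 × 10³ (A-549, MCF-7, MDA-MB-231; DMEM), 5 × 10³ (HeLa; RPMI 1640) or 1 × 10⁴ (Jurkat, CEM; RPMI 1640), all with 10% FCS. Final concentrations were 10⁻⁴–10⁻⁶ mol·L⁻¹ (4 levels), for 72 h. MTT was then added for 4 h and SDS for 12 h, and A540 read. IC50 was taken against blank-corrected untreated control.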

In the next assay the test system is MCF7. The assay is described as follows: Cytotoxicity against human MCF7 cells after 72 hrs by MTT assay. Conditions: MCF7, 72 h. Type of assay: functional, cell-based. Put shortly:
as §1
On the technique in general: Tetrazolium assays rely on reduction of a dye to a coloured formazan, in cell work by metabolically active cells.

The test system of a further assay is MDA-MB-231. The assay is described as follows: Cytotoxicity against human MDA-MB-231 cells after 72 hrs by MTT assay. Type of assay: functional, cell-based. Conditions: MDA-MB-231, 72 h. Put shortly:
as §1

Another assay relates to HeLa. The assay can be described thus: Cytotoxicity against human HeLa cells after 72 hrs by MTT assay. Type of assay: functional, cell-based.
The next assay has as its system CCRF-CEM. The assay can be described thus: Cytotoxicity against human CCRF-CEM cells after 72 hrs by MTT assay. Type of assay: functional, cell-based. Put shortly: as §1
The subject of another assay is A549. The assay can be described thus: Cytotoxicity against human A549 cells after 72 hrs by MTT assay. Type of assay: functional, cell-based. Conditions: A549, 72 h.
A further assay concerns Bacillus subtilis. The assay can be described thus: Antibacterial activity against Bacillus subtilis CCM 4062 at 20 ug/2.5 ul/6 mm disk after 24 hrs by disk diffusion assay. Type of assay: functional, organism-based. Put shortly: (§2)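 Inoculum was prepared from an overnight blood-agar culture and adjusted in saline to 1.5 × 10⁸ CFU/ml (0.5 McFarland). It was swabbed evenly onto Mueller–Hinton or Sabouraud agar, and paper disks were applied. Plates were incubated 24 h at 37 °C. The read-out was inhibition-zone diameter around the disk, run alongside clinical antimicrobial reference agents.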
(In agar diffusion tests the substance spreads into inoculated agar from a disc or well.)

The next assay concerns Streptococcus pyogenes. The assay can be described thus: Antibacterial activity against Streptococcus pyogenes CCM 4425 at 20 ug/2.5 ul/6 mm disk after 24 hrs by disk diffusion assay. Type of assay: functional. The method, boiled down:
as §2

As for `CON1c2ccccc2[C@@]2(CN=C(SC)S2)[C@@H]1Oc1ccccc1` (relative stereo), the pIC50 with Jurkat, with MCF7, in the assay on MDA-MB-231, in the assay on HeLa, in the assay on CCRF-CEM and in the assay on A549 was 4.00 in each case.
Regarding `CON1c2ccccc2[C@@]2(CN=C(SC)S2)[C@H]1Nc1ccccc1` (relative stereo), the pIC50 in the assay with Jurkat was 4.00; in the assay with MCF7, 4.00; in the assay on MDA-MB-231, 4.00; in the assay on HeLa it was 4.50; with CCRF-CEM, 4.00; with A549 it was 4.00.
For the compound `CON1c2ccccc2[C@@]2(CN=C(SC)S2)[C@H]1Nc1ccc(C)cc1` (relative stereo), the pIC50 was 4.48 in the assay with Jurkat; 4.00 in the assay with MCF7; 4.00 in the assay on MDA-MB-231; 4.43 in the assay on HeLa; 4.00 with CCRF-CEM; 4.00 in the assay with A549.
On to `CN[C@@H]1N(OC)c2ccccc2[C@@]12CN=C(SC)S2` (relative stereo), for which the pIC50 in the assay with Jurkat is 4.00; in the assay on MCF7, 4.00; in the assay with MDA-MB-231 it was 4.00; in the assay with HeLa, 4.47; with CCRF-CEM, 4.00; in the assay with A549, 4.00.
On to `CON1c2ccccc2[C@@]2(CN=C(SC)S2)[C@H]1Oc1ccccc1` (relative stereo), for which the pIC50 with Jurkat, in the assay with MCF7, in the assay on MDA-MB-231, in the assay with HeLa, with CCRF-CEM and in the assay on A549 was 4.00 in each case.
Turning to `CON1c2ccccc2[C@@]2(CN=C(SC)S2)[C@@H]1Nc1ccccc1Cl` (relative stereo), the pIC50 is 4.53 in the assay on Jurkat; 4.00 in the assay with MCF7; 4.00 with MDA-MB-231; 4.11 in the assay with HeLa; 4.44 with CCRF-CEM; 4.00 in the assay on A549.
As for `CO[C@H]1N(OC)c2ccccc2[C@@]12CN=C(SC)S2` (relative stereo), the pIC50 is 4.52 in the assay with Jurkat; 4.00 in the assay on MCF7; 4.00 with MDA-MB-231; 4.31 with HeLa; 4.00 with CCRF-CEM; 4.00 in the assay with A549.
On to `CO[C@@H]1N(OC)c2ccccc2[C@@]12CN=C(SC)S2` (relative stereo), for which the pIC50 in the assay with Jurkat is 4.24; in the assay on MCF7, 4.00; with MDA-MB-231, 4.00; in the assay on HeLa it was 4.27; in the assay with CCRF-CEM, 4.00; with A549, 4.00.
`CON1c2ccccc2[C@@]2(CN=C(SC)S2)[C@@H]1Nc1ccc(Cl)c(Cl)c1` (relative stereo): the pIC50 with Jurkat is 5.00; in the assay with MCF7, 4.00; in the assay on MDA-MB-231 it was 4.45; in the assay on HeLa it was 4.81; in the assay on CCRF-CEM it was 4.00; with A549, 4.61.
Consider `CON1c2ccccc2[C@@]2(CN=C(SC)S2)[C@@H]1Nc1ccc(C(F)(F)F)cc1` (relative stereo), for which the pIC50 in the assay on Jurkat was 4.38; in the assay with MCF7, 4.00; in the assay on MDA-MB-231, 4.06; in the assay on HeLa it was 4.09; in the assay with CCRF-CEM it was 4.13; in the assay with A549 it was 6.00. In addition, in the assay with Bacillus subtilis, the outcome was Active.
In the case of `CON1c2ccccc2[C@@]2(CN=C(SC)S2)[C@@H]1Nc1ccc(Cl)cc1` (relative stereo), the pIC50 with Jurkat was 4.51; in the assay with MCF7 it was 4.00; in the assay with MDA-MB-231, 4.00; in the assay on HeLa, 4.35; in the assay on CCRF-CEM, 4.43; in the assay with A549, 4.07.
`COc1ccc(N[C@H]2N(OC)c3ccccc3[C@@]23CN=C(SC)S3)cc1` (relative stereo): the pIC50 was 4.16 in the assay with Jurkat; 4.00 with MCF7; 4.19 in the assay on MDA-MB-231; 4.00 in the assay with HeLa; 4.81 with CCRF-CEM; 4.00 in the assay with A549.
Consider `CON1c2ccccc2[C@@]2(CN=C(SC)S2)[C@H]1Nc1ccccc1Cl` (relative stereo), for which the pIC50 was 4.37 in the assay with Jurkat; 4.00 in the assay with MCF7; 4.00 in the assay with MDA-MB-231; 4.00 in the assay with HeLa; 4.12 in the assay with CCRF-CEM; 4.09 with A549.
`CON1c2ccccc2[C@@]2(CN=C(SC)S2)[C@H]1Nc1ccc([N+](=O)[O-])cc1` (relative stereo): the pIC50 in the assay with Jurkat is 4.00; in the assay on MCF7, 4.06; in the assay with MDA-MB-231, 4.00; with HeLa it was 4.00; in the assay on CCRF-CEM it was 4.26; in the assay with A549, 4.52.
In the case of `CON1c2ccccc2[C@@]2(CN=C(SC)S2)[C@@H]1Nc1ccc([N+](=O)[O-])cc1` (relative stereo), the pIC50 was 5.00 with Jurkat; 4.00 with MCF7; 4.00 in the assay on MDA-MB-231; 4.30 in the assay with HeLa; 4.00 with CCRF-CEM; 4.00 in the assay with A549.
Regarding `CON1c2ccccc2[C@@]2(CN=C(SC)S2)[C@H]1Nc1ccc(Cl)c(Cl)c1` (relative stereo), the pIC50 in the assay on Jurkat is 4.68; in the assay with MCF7, 4.65; in the assay on MDA-MB-231, 4.68; with HeLa, 4.66; in the assay on CCRF-CEM, 4.65; with A549 it was 4.68. Besides, in the assay on Bacillus subtilis, the result was Active.
As to `CON1c2ccccc2[C@@]2(CN=C(SC)S2)[C@@H]1Nc1ccccc1` (relative stereo), the pIC50 in the assay on Jurkat was 4.75; in the assay with MCF7 it was 4.00; with MDA-MB-231, 4.21; in the assay on HeLa it was 4.59; in the assay on CCRF-CEM, 4.50; in the assay with A549, 4.00.
For `CON1c2ccccc2[C@@]2(CN=C(SC)S2)[C@H]1Nc1ccc(C)c(C)c1` (relative stereo), the pIC50 was 4.33 with Jurkat; 4.24 with MCF7; 4.00 in the assay on MDA-MB-231; 4.62 in the assay on HeLa; 4.34 in the assay with CCRF-CEM; 4.37 in the assay on A549.
In the case of `CON1c2ccccc2[C@@]2(CN=C(SC)S2)[C@@H]1Nc1ccc(C)c(C)c1` (relative stereo), the pIC50 in the assay with Jurkat was 5.00; in the assay with MCF7, 4.00; with MDA-MB-231 it was 4.00; with HeLa, 4.26; in the assay with CCRF-CEM it was 4.00; in the assay on A549, 4.00.
Take `CON1c2ccccc2[C@@]2(CN=C(SC)S2)[C@H]1Nc1ccc(Cl)cc1` (relative stereo): the pIC50 was 4.00 with Jurkat; 4.55 in the assay on MCF7; 4.68 in the assay with MDA-MB-231; 4.65 in the assay with HeLa; 4.00 in the assay on CCRF-CEM; 4.65 in the assay with A549.
Consider `CON1c2ccccc2[C@@]2(CN=C(SC)S2)[C@H]1Nc1ccc(Br)cc1` (relative stereo), for which the pIC50 with Jurkat was 4.48; in the assay on MCF7 it was 4.47; in the assay on MDA-MB-231 it was 4.00; with HeLa it was 4.09; in the assay on CCRF-CEM it was 4.54; in the assay on A549 it was 4.45.
Consider `COc1ccc(N[C@@H]2N(OC)c3ccccc3[C@@]23CN=C(SC)S3)cc1` (relative stereo), for which the pIC50 with Jurkat is 4.46; with MCF7, 4.00; in the assay with MDA-MB-231, 4.00; in the assay with HeLa, 4.09; in the assay on CCRF-CEM, 5.00; in the assay with A549, 4.13.
As to `CON1c2ccccc2[C@@]2(CN=C(SC)S2)[C@H]1Nc1ccc(C(F)(F)F)cc1` (relative stereo), the pIC50 in the assay with Jurkat is 4.55; in the assay with MCF7, 4.18; in the assay with MDA-MB-231 it was 4.51; with HeLa it was 4.46; in the assay on CCRF-CEM, 4.27; in the assay with A549 it was 4.33. For the same compound, in the assay with Bacillus subtilis, the outcome was Active.
As to `CON1c2ccccc2[C@@]2(CN=C(SC)S2)[C@@H]1Nc1ccc(C)cc1` (relative stereo), the pIC50 is 5.18 in the assay with Jurkat; 4.00 in the assay on MCF7; 4.10 in the assay with MDA-MB-231; 4.00 in the assay with HeLa; 4.19 with CCRF-CEM; 4.00 in the assay on A549.
As to `CON1c2ccccc2[C@@]2(CN=C(SC)S2)[C@@H]1Nc1ccc(Br)cc1` (single isomer, unassigned), the pIC50 was 4.53 with Jurkat; 4.00 in the assay on MCF7; 4.00 with MDA-MB-231; 4.25 in the assay with HeLa; 4.26 in the assay on CCRF-CEM; 4.00 with A549. In addition, in the assay on Streptococcus pyogenes, the “diameter of the inhibition zone (DIZ)” value is given as 7 mm.
In the case of `COc1cccc2c1C(=O)c1c(O)c3c(c(O)c1C2=O)C[C@@](O)(C(=O)CO)C[C@@H]3O[C@H]1C[C@H](N)[C@H](O)[C@H](C)O1` [DOXORUBICIN], the pIC50 is 7.11 in the assay with Jurkat, 6.30 in the assay with MCF7, 6.70 in the assay with MDA-MB-231 and 7.05 in the assay on CCRF-CEM.
In the case of `COc1cc([C@@H]2c3cc4c(cc3[C@@H](O[C@@H]3O[C@@H]5CO[C@@H](C)O[C@H]5[C@H](O)[C@H]3O)[C@H]3COC(=O)[C@H]23)OCO4)cc(OC)c1O` [ETOPOSIDE], the pIC50 was 5.92 with Jurkat; 4.96 in the assay with MCF7; 4.67 with MDA-MB-231; 5.41 with HeLa; 5.96 with CCRF-CEM; 4.84 in the assay with A549.
